Measurements as given in ChEMBL document CHEMBL3112486, “Novel class of benzoic acid ester derivatives as potent PDE4 inhibitors for inhaled administration in the treatment of respiratory diseases” (J Med Chem, 2014).

Tests used:
Phosphodiesterase 4 [1] = target: T1, Phosphodiesterase 4 (Homo sapiens, UniProt P27815+Q08499+Q07343+Q08493); assay: Inhibition of PDE4 isolated from human U937 cells assessed as […] by LANCE assay; format: cell-free; details: u-937
Phosphodiesterase 4 [2] = target: T1, Phosphodiesterase 4; assay: Inhibition of PDE4 activity in human PBMC assessed as inhibition of LPS-induced TNFalpha release after 18 hrs by ELISA
Summary of the method: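 Human PBMCs plated at 10^5 cells/well in RPMI 1640 without phenol red plus 10% FBS, at 37 °C, 5% CO2. Compound added at 10^-15 to 10^-6 M (final DMSO 0.2%), with E. coli LPS at 3 ng/mL final, for 18 h. TNFα in supernatant measured by paired-antibody ELISA. IC50 from four-parameter logistic nonlinear regression, reported with 95% confidence intervals.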

Compound: O=C(O[C@@H](Cc1c(Cl)c[n+]([O-])cc1Cl)c1ccc(OC(F)F)c(OCC2CC2)c1)c1ccccc1
- IC50 (Phosphodiesterase 4 [1]): 0.072 nM
- IC50 (Phosphodiesterase 4 [2]): 1.71 nM

Compound: O=C(CCCc1ccccc1)OC(Cc1c(Cl)cncc1Cl)c1ccc(OC(F)F)c(OCC2CC2)c1 (racemic)
- IC50 (Phosphodiesterase 4 [1]): 1.34 nM

Compound: O=C(OC(Cc1c(Cl)cncc1Cl)c1ccc(OC(F)F)c(OCC2CC2)c1)c1ccccc1 (racemic)
- IC50 (Phosphodiesterase 4 [1]): 1.14 nM

Compound: COc1cc(NS(C)(=O)=O)cc(C(=O)O[C@@H](Cc2c(Cl)c[n+]([O-])cc2Cl)c2ccc(OC(F)F)c(OCC3CC3)c2)c1
- IC50 (Phosphodiesterase 4 [1]): 0.17 nM
- IC50 (Phosphodiesterase 4 [2]): 0.13 nM

Compound: COc1ccc(C(=O)O[C@@H](Cc2c(Cl)c[n+]([O-])cc2Cl)c2ccc(OC(F)F)c(OCC3CC3)c2)cc1OC(C)=O
- IC50 (Phosphodiesterase 4 [1]): 0.05 nM
- IC50 (Phosphodiesterase 4 [2]): 0.96 nM

Compound: Cc1cc(C(=O)O[C@@H](Cc2c(Cl)c[n+]([O-])cc2Cl)c2ccc(OC(F)F)c(OCC3CC3)c2)ccc1NS(C)(=O)=O
- IC50 (Phosphodiesterase 4 [1]): 0.05 nM
- IC50 (Phosphodiesterase 4 [2]): 0.41 nM

Compound: Nc1ccc(C(=O)O[C@@H](Cc2c(Cl)c[n+]([O-])cc2Cl)c2ccc(OC(F)F)c(OCC3CC3)c2)cc1OCC1CC1
- IC50 (Phosphodiesterase 4 [1]): 0.09 nM
- IC50 (Phosphodiesterase 4 [2]): 0.11 nM

Compound: O=C(O[C@@H](Cc1c(Cl)c[n+]([O-])cc1Cl)c1ccc(OC(F)F)c(OCC2CC2)c1)c1ccc(Cl)cc1
- IC50 (Phosphodiesterase 4 [1]): 0.16 nM
- IC50 (Phosphodiesterase 4 [2]): 1.85 nM

Compound: CS(=O)(=O)Nc1ccc(C(=O)O[C@@H](Cc2c(Cl)c[n+]([O-])cc2Cl)c2ccc(OC(F)F)c(OCC3CC3)c2)cc1OCc1ccccc1
- IC50 (Phosphodiesterase 4 [1]): 0.56 nM
- IC50 (Phosphodiesterase 4 [2]): 0.99 nM

Compound: O=C(O[C@@H](Cc1c(Cl)cncc1Cl)c1ccc(OC(F)F)c(OCC2CC2)c1)c1ccc(OC(F)F)c(OCC2CC2)c1
- IC50 (Phosphodiesterase 4 [1]): 1.9 nM

Compound: CC(=O)Nc1ccc(C(=O)O[C@@H](Cc2c(Cl)c[n+]([O-])cc2Cl)c2ccc(OC(F)F)c(OCC3CC3)c2)cc1OCC1CC1
- IC50 (Phosphodiesterase 4 [1]): 0.24 nM
- IC50 (Phosphodiesterase 4 [2]): 0.21 nM

Compound: O=C(Cc1ccccc1)OC(Cc1c(Cl)cncc1Cl)c1ccc(OC(F)F)c(OCC2CC2)c1 (racemic)
- IC50 (Phosphodiesterase 4 [1]): 1.06 nM

Compound: COc1ccc(NS(C)(=O)=O)c(C(=O)O[C@@H](Cc2c(Cl)c[n+]([O-])cc2Cl)c2ccc(OC(F)F)c(OCC3CC3)c2)c1
- IC50 (Phosphodiesterase 4 [1]): 0.4 nM
- IC50 (Phosphodiesterase 4 [2]): > 60 nM

Compound: COc1cc(NS(C)(=O)=O)ccc1C(=O)O[C@@H](Cc1c(Cl)c[n+]([O-])cc1Cl)c1ccc(OC(F)F)c(OCC2CC2)c1
- IC50 (Phosphodiesterase 4 [1]): 0.06 nM
- IC50 (Phosphodiesterase 4 [2]): 0.43 nM

Compound: COc1ccc(C(=O)O[C@@H](Cc2c(Cl)c[n+]([O-])cc2Cl)c2ccc(OC(F)F)c(OCC3CC3)c2)cc1OC
- IC50 (Phosphodiesterase 4 [1]): 0.07 nM
- IC50 (Phosphodiesterase 4 [2]): 0.12 nM

Compound: O=C(O[C@@H](Cc1c(Cl)c[n+]([O-])cc1Cl)c1ccc(OC(F)F)c(OCC2CC2)c1)c1ccc(NS(=O)(=O)C2CC2)c(OCC2CC2)c1
- IC50 (Phosphodiesterase 4 [1]): 0.15 nM
- IC50 (Phosphodiesterase 4 [2]): 0.34 nM

Compound: O=C(O[C@H](Cc1c(Cl)c[n+]([O-])cc1Cl)c1ccc(OC(F)F)c(OCC2CC2)c1)c1ccc(OC(F)F)c(OCC2CC2)c1
- IC50 (Phosphodiesterase 4 [1]): 2.43 nM

Compound: CS(=O)(=O)Nc1ccc(C(=O)O[C@@H](Cc2c(Cl)c[n+]([O-])cc2Cl)c2ccc(OC(F)F)c(OCC3CC3)c2)c(OCC2CC2)c1
- IC50 (Phosphodiesterase 4 [1]): 0.26 nM
- IC50 (Phosphodiesterase 4 [2]): 1.96 nM

Compound: O=C(O[C@H](Cc1c(Cl)cncc1Cl)c1ccc(OC(F)F)c(OCC2CC2)c1)c1ccc(OC(F)F)c(OCC2CC2)c1
- IC50 (Phosphodiesterase 4 [1]): 44 nM

Compound: O=C(O[C@@H](Cc1c(Cl)c[n+]([O-])cc1Cl)c1ccc(OC(F)F)c(OCC2CC2)c1)c1ccc(C(F)(F)F)cc1
- IC50 (Phosphodiesterase 4 [1]): 0.2 nM
- IC50 (Phosphodiesterase 4 [2]): 21 nM

Compound: Cc1ccc(C(=O)O[C@@H](Cc2c(Cl)c[n+]([O-])cc2Cl)c2ccc(OC(F)F)c(OCC3CC3)c2)cc1
- IC50 (Phosphodiesterase 4 [1]): 0.1 nM
- IC50 (Phosphodiesterase 4 [2]): 0.66 nM

Compound: O=C(O[C@@H](Cc1c(Cl)c[n+]([O-])cc1Cl)c1ccc(OC(F)F)c(OCC2CC2)c1)c1ccc(CO)c(OCC2CC2)c1
- IC50 (Phosphodiesterase 4 [1]): 0.08 nM
- IC50 (Phosphodiesterase 4 [2]): 0.69 nM

Compound: COc1ccc(C(=O)O[C@@H](Cc2c(Cl)c[n+]([O-])cc2Cl)c2ccc(OC(F)F)c(OCC3CC3)c2)cc1NC(C)=O
- IC50 (Phosphodiesterase 4 [1]): 0.08 nM
- IC50 (Phosphodiesterase 4 [2]): 0.67 nM

Compound: O=C(O[C@@H](Cc1c(Cl)c[n+]([O-])cc1Cl)c1ccc(OC(F)F)c(OCC2CC2)c1)c1ccc(OC(F)F)c(OCC2CC2)c1
- IC50 (Phosphodiesterase 4 [1]): 0.22 nM
- IC50 (Phosphodiesterase 4 [2]): 1.1 nM

Compound: CS(=O)(=O)Nc1cc(C(=O)O[C@@H](Cc2c(Cl)c[n+]([O-])cc2Cl)c2ccc(OC(F)F)c(OCC3CC3)c2)ccc1OCc1ccccc1
- IC50 (Phosphodiesterase 4 [1]): 0.32 nM
- IC50 (Phosphodiesterase 4 [2]): 0.53 nM

Compound: COc1ccc(C(=O)O[C@@H](Cc2c(Cl)c[n+]([O-])cc2Cl)c2ccc(OC(F)F)c(OCC3CC3)c2)cc1Oc1ccccc1
- IC50 (Phosphodiesterase 4 [1]): 0.21 nM
- IC50 (Phosphodiesterase 4 [2]): 1.36 nM

Compound: O=C(O/C(=C\c1c(Cl)cncc1Cl)c1ccc(OC(F)F)c(OCC2CC2)c1)c1ccc(OC(F)F)c(OCC2CC2)c1
- IC50 (Phosphodiesterase 4 [1]): 1.18 nM

Compound: CCCC(=O)OC(Cc1c(Cl)cncc1Cl)c1ccc(OC(F)F)c(OCC2CC2)c1 (racemic)
- IC50 (Phosphodiesterase 4 [1]): 1.74 nM

Compound: COc1cccc(NS(C)(=O)=O)c1C(=O)O[C@@H](Cc1c(Cl)c[n+]([O-])cc1Cl)c1ccc(OC(F)F)c(OCC2CC2)c1
- IC50 (Phosphodiesterase 4 [1]): 6.83 nM
- IC50 (Phosphodiesterase 4 [2]): > 60 nM

Compound: COc1ccc(C(=O)O[C@@H](Cc2c(Cl)c[n+]([O-])cc2Cl)c2ccc(OC(F)F)c(OCC3CC3)c2)cc1O
- IC50 (Phosphodiesterase 4 [1]): 0.08 nM
- IC50 (Phosphodiesterase 4 [2]): 0.75 nM

Compound: CNS(=O)(=O)c1cc(C(=O)O[C@@H](Cc2c(Cl)c[n+]([O-])cc2Cl)c2ccc(OC(F)F)c(OCC3CC3)c2)ccc1OC
- IC50 (Phosphodiesterase 4 [1]): 0.03 nM
- IC50 (Phosphodiesterase 4 [2]): 0.25 nM

Compound: COc1ccc(NS(C)(=O)=O)cc1C(=O)O[C@@H](Cc1c(Cl)c[n+]([O-])cc1Cl)c1ccc(OC(F)F)c(OCC2CC2)c1
- IC50 (Phosphodiesterase 4 [1]): 0.04 nM
- IC50 (Phosphodiesterase 4 [2]): 0.89 nM

Compound: N#Cc1ccc(C(=O)O[C@@H](Cc2c(Cl)c[n+]([O-])cc2Cl)c2ccc(OC(F)F)c(OCC3CC3)c2)cc1
- IC50 (Phosphodiesterase 4 [1]): 0.41 nM
- IC50 (Phosphodiesterase 4 [2]): 2.1 nM

Compound: COc1ccc(C(=O)O[C@@H](Cc2c(Cl)c[n+]([O-])cc2Cl)c2ccc(OC(F)F)c(OCC3CC3)c2)cc1S(=O)(=O)N(C)C
- IC50 (Phosphodiesterase 4 [1]): 0.03 nM
- IC50 (Phosphodiesterase 4 [2]): 1.85 nM

Compound: [O-][n+]1cc(Cl)c(C[C@H](O)c2ccc(OC(F)F)c(OCC3CC3)c2)c(Cl)c1
- IC50 (Phosphodiesterase 4 [1]): 9.44 nM
- IC50 (Phosphodiesterase 4 [2]): 479 nM

Compound: O=C(O[C@@H](Cc1c(Cl)c[n+]([O-])cc1Cl)c1ccc(OC(F)F)c(OCC2CC2)c1)c1ccc(O)c(OCC2CC2)c1
- IC50 (Phosphodiesterase 4 [1]): 0.04 nM
- IC50 (Phosphodiesterase 4 [2]): 0.85 nM

Compound: CS(=O)(=O)Nc1ccc(C(=O)O[C@@H](Cc2c(Cl)c[n+]([O-])cc2Cl)c2ccc(OC(F)F)c(OCC3CC3)c2)cc1CO
- IC50 (Phosphodiesterase 4 [1]): 0.03 nM
- IC50 (Phosphodiesterase 4 [2]): 1.05 nM

Compound: CS(=O)(=O)Nc1ccc(OCC2CC2)c(C(=O)O[C@@H](Cc2c(Cl)c[n+]([O-])cc2Cl)c2ccc(OC(F)F)c(OCC3CC3)c2)c1
- IC50 (Phosphodiesterase 4 [1]): 0.4 nM
- IC50 (Phosphodiesterase 4 [2]): 4.9 nM

Compound: CS(=O)(=O)Nc1cc(OCC2CC2)cc(C(=O)O[C@@H](Cc2c(Cl)c[n+]([O-])cc2Cl)c2ccc(OC(F)F)c(OCC3CC3)c2)c1
- IC50 (Phosphodiesterase 4 [1]): 0.06 nM
- IC50 (Phosphodiesterase 4 [2]): 0.92 nM

Compound: COc1ccc(C(=O)O[C@@H](Cc2c(Cl)c[n+]([O-])cc2Cl)c2ccc(OC(F)F)c(OCC3CC3)c2)cc1NS(C)(=O)=O
- IC50 (Phosphodiesterase 4 [1]): 0.04 nM
- IC50 (Phosphodiesterase 4 [2]): 0.06 nM

Compound: CC(=O)OC(Cc1c(Cl)cncc1Cl)c1ccc(OC(F)F)c(OCC2CC2)c1 (racemic)
- IC50 (Phosphodiesterase 4 [1]): 4.09 nM

Compound: CS(=O)(=O)Nc1cccc(C(=O)O[C@@H](Cc2c(Cl)c[n+]([O-])cc2Cl)c2ccc(OC(F)F)c(OCC3CC3)c2)c1OCC1CC1
- IC50 (Phosphodiesterase 4 [1]): 0.18 nM
- IC50 (Phosphodiesterase 4 [2]): 1.31 nM
